Experimental data from ChEMBL document CHEMBL1143393, “Indene-based scaffolds. 2. An indole-indene switch: discovery of novel indenylsulfonamides as 5-HT6 serotonin receptor agonists” (J Med Chem, 2009).

Assays:
[1] = molecular target: T1, 5-hydroxytryptamine receptor 6 (Homo sapiens, UniProt P50406); test: Agonist activity at human 5HT6 receptor expressed in HEK293F cells assessed as stimulation of cAMP level after 30 mins by HTRF assay […]; assay type: functional, cell-based
Method in brief: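 HEK293F cells stably expressing human 5-HT6 were held overnight in serum-free medium, then 20000 cells/well were placed in Ham's F12 with 1 mM IBMX and 20 µM pargyline. Compound or vehicle was added for 30 min at 37 °C. Results were given as Emax and EC50.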

[2] = molecular target: T1, 5-hydroxytryptamine receptor 6; test: Displacement of [3H]LSD from human 5HT6 receptor expressed in HEK293 cells at 1 uM by liquid scintillation counting; assay type: cell-based
[3] = molecular target: T1, 5-hydroxytryptamine receptor 6; test: Displacement of [3H]LSD from human 5HT6 receptor expressed in HEK293 cells by liquid scintillation counting; assay type: cell-based
Method in brief: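 Bound ligand was collected on polyethylenimine-pretreated glass fiber filters, washed with 50 mM Tris-Cl pH 7.4, and counted by liquid scintillation. Nonspecific binding was defined with 100 µM serotonin. Triplicate points. IC50 came from linear regression, and Ki was derived by Cheng-Prusoff.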

[4] = molecular target: T2, Adrenergic receptor alpha-1 (Rattus norvegicus, UniProt P15823+P23944+P43140); test: Inhibition of rat adrenergic alpha1 receptor
T2 sequence (P15823 whole entry): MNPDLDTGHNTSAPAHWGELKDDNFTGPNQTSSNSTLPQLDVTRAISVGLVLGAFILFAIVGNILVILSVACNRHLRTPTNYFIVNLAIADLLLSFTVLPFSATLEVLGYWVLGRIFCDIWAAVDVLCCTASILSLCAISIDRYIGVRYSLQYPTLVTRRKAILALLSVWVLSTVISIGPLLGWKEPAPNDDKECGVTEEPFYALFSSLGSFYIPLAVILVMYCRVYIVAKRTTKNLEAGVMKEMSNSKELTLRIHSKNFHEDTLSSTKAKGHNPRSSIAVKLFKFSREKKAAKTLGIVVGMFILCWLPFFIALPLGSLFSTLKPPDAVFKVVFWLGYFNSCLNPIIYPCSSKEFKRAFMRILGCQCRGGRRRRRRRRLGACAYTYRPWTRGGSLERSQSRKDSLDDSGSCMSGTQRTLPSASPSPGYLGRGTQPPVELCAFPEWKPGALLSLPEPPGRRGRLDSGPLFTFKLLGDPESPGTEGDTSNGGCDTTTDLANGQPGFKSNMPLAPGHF
T2 sequence (P23944 whole entry): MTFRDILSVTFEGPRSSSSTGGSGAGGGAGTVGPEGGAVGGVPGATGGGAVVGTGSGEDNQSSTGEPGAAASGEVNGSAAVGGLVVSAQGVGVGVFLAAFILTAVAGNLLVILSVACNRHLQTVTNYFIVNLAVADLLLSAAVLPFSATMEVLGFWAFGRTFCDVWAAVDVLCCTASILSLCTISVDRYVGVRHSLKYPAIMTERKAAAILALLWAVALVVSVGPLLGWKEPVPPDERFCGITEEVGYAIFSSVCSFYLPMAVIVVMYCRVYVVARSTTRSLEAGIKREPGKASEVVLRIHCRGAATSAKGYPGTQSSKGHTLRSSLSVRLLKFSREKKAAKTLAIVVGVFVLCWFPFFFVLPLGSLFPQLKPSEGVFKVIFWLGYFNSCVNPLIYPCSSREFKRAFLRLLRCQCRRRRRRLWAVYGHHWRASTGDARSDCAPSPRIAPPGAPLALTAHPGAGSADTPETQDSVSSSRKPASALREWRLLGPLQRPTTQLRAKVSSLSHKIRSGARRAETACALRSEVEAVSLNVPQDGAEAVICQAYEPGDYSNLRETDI
T2 sequence (P43140 whole entry): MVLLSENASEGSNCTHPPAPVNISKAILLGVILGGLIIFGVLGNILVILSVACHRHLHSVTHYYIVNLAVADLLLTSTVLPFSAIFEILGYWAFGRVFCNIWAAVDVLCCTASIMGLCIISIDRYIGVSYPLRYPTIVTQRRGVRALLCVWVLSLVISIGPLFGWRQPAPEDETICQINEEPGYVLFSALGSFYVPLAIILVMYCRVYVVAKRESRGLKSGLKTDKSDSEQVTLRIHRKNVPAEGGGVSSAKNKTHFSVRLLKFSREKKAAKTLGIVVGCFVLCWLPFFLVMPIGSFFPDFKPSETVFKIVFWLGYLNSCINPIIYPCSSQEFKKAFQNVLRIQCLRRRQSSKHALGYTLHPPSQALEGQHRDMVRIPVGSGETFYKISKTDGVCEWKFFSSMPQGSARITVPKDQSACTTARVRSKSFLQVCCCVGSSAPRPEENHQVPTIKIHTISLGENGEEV

[5] = molecular target: T3, Alpha-2A adrenergic receptor (Homo sapiens, UniProt P08913); test: Inhibition of human adrenergic alpha2A receptor
T3 sequence (P08913 whole entry): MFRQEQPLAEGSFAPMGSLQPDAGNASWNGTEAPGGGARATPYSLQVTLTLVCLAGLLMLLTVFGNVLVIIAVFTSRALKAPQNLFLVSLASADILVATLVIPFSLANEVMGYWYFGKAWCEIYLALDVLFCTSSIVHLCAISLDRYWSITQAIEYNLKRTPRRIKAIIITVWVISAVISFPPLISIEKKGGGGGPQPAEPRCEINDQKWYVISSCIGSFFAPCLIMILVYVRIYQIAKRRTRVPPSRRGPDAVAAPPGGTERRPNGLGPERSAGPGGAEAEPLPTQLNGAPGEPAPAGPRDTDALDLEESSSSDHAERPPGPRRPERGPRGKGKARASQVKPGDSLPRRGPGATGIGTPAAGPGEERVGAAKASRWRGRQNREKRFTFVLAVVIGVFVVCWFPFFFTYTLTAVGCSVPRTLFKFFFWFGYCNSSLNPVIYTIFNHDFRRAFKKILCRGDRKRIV

[6] = molecular target: Sodium-dependent serotonin transporter (Homo sapiens, UniProt P31645); test: Inhibition of human SERT
[7] = molecular target: T4, 5-hydroxytryptamine receptor 1A (Homo sapiens, UniProt P08908); test: Inhibition of human 5HT1A receptor
T4 sequence (P08908 whole entry): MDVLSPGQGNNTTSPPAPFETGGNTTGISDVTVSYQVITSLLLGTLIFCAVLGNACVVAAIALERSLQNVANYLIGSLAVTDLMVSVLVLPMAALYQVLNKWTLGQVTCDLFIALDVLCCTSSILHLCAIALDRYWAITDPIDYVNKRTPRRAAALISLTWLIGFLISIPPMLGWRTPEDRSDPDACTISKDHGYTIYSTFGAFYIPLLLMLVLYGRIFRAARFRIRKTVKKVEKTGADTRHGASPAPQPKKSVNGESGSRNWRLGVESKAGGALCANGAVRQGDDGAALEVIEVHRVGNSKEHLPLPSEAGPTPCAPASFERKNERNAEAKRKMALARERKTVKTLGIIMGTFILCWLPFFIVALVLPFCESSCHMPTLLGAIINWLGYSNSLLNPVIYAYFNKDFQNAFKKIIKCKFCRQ

[8] = molecular target: T5, 5-hydroxytryptamine receptor 2C (Homo sapiens, UniProt P28335); test: Inhibition of human 5HT2C receptor
T5 sequence (P28335 whole entry): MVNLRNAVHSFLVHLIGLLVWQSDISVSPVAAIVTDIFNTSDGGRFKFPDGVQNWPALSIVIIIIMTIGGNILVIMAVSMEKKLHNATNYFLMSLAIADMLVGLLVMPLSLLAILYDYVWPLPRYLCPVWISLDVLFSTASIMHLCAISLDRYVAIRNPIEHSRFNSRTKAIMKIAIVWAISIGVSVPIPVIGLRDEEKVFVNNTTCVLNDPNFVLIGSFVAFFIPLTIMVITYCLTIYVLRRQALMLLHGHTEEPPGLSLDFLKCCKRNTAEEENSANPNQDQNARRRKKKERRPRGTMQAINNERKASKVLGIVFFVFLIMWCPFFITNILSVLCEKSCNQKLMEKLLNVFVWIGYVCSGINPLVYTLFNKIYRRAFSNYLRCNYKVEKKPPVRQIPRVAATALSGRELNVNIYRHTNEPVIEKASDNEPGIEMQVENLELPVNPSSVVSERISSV

[9] = molecular target: T1, 5-hydroxytryptamine receptor 6; test: Displacement of [3H]LSD from human 5HT6 receptor expressed in HEK293 cells at 100 uM by liquid scintillation counting; assay type: cell-based

T1 sequence (P50406 whole entry): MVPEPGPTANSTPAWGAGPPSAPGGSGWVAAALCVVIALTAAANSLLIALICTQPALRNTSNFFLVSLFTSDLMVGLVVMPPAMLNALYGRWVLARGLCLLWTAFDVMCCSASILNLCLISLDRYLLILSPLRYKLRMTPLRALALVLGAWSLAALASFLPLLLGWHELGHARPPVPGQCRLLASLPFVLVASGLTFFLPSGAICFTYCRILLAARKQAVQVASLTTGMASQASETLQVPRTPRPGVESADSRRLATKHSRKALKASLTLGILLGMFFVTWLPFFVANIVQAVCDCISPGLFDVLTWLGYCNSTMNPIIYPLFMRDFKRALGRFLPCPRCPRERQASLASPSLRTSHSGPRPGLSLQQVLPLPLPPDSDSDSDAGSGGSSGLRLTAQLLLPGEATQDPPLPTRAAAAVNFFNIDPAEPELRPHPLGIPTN
Chain of Sodium-dependent serotonin transporter (P31645 whole entry): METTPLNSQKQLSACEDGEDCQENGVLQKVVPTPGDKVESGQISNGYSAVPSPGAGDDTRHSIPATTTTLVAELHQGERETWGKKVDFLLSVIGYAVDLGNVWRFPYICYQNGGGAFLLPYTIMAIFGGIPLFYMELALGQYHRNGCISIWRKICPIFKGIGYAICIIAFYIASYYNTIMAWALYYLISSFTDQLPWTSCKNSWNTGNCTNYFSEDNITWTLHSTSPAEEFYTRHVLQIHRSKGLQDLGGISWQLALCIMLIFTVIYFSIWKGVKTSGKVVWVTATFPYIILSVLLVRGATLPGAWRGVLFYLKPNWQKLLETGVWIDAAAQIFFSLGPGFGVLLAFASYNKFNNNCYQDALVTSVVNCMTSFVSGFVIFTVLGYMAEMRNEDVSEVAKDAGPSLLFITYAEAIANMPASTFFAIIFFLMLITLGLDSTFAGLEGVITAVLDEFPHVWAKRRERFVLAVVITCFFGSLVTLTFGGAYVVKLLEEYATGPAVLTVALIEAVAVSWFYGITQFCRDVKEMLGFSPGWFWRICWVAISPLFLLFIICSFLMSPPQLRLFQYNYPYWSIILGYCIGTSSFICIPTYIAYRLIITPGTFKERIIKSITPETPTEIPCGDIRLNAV

Emax [1] [%] | Ki [3] [nM] | Activity [9] [%] | SMILES | other results
78 | – | – | CC1=C(CCN2CCCC2)c2cc(NS(=O)(=O)c3sc4ccc(Cl)cc4c3C)ccc2C1 | Activity [2]: 100%
98 | 4.5 | – | CC1=C(CCN(C)C)c2cc(NS(=O)(=O)c3c(Cl)nc4sccn34)ccc2C1 | IC50 [4]: > 10000 nM; IC50 [5]: > 1000 nM; IC50 [6]: > 10000 nM; EC50 ([1]; read-out: EC50): 0.9 nM; IC50 [7]: > 1000 nM; IC50 [8]: 1130 nM; Activity [2]: 100%
– | 47 | – | CNc1cc(NS(=O)(=O)c2ccc(N)cc2)nc(NC)n1 | –
– | – | 63 | CC1=C(CCN2CCCC2)c2cc(NS(=O)(=O)c3ccc(N)cc3)ccc2C1 | –
98 | – | 71 | CC1=C(CCN(C)C)c2cc(NS(=O)(=O)c3ccc4ccccc4c3)ccc2C1 | IC50 [5]: > 1000 nM; EC50 ([1]; read-out: EC50): 3.2 nM; IC50 [7]: > 1000 nM
– | – | 2 | Cc1c(S(=O)(=O)Nc2ccc3c(c2)C(CCN(C)C)=CC3(C)C)sc2ccc(Cl)cc12 | –
95 | – | 51 | CC1=C(CCN(C)C)c2cc(S(=O)(=O)Nc3cccc4ccccc34)ccc2C1 | IC50 [5]: 1100 nM; EC50 ([1]; read-out: EC50): 14 nM; IC50 [7]: > 1000 nM
101 | 53 | 88 | CC1=C(CCN(C)C)c2cc(NS(=O)(=O)c3csc4ccccc34)ccc2C1 | IC50 [5]: 700 nM; EC50 ([1]; read-out: EC50): 0.3 nM; IC50 [7]: 1140 nM
– | – | 24 | CN(C)CCC1=CC(C)(C)c2ccc(NS(=O)(=O)c3c(Cl)nc4sccn34)cc21 | –
99 | 10 | 87 | CN(C)CCC1=CCc2ccc(NS(=O)(=O)c3c(Cl)nc4sccn34)cc21 | IC50 [4]: > 10000 nM; IC50 [5]: > 1000 nM; IC50 [6]: > 10000 nM; EC50 ([1]; read-out: EC50): 0.3 nM; IC50 [7]: > 1000 nM; IC50 [8]: > 1000 nM
– | 276 | 78 | CC1=C(CCN(C)C)c2cc(NS(=O)(=O)c3cccc4ccccc34)ccc2C1 | –
37 | 17 | 81 | CC1=C(CCN2CCCC2)c2cc(NS(=O)(=O)c3c(Cl)nc4sccn34)ccc2C1 | –
– | – | 16 | CC1=C(CCN(C)C)c2cc(NS(=O)(=O)c3cccc4nsnc34)ccc2C1 | –
– | – | 3 | CCN(c1ccc2c(c1)C(CCN(C)C)=C(C)C2)S(=O)(=O)c1sc(C)c2cc(Cl)ccc12 | –
– | – | 4 | CC1=C(CCN(C)C)c2cc(NS(=O)(=O)c3ccc(N)cc3)ccc2C1 | –
-58 | 31 | 81 | O=S(=O)(Nc1ccc2c(c1)C(CCN1CCCCC1)=CC2)c1c(Cl)nc2sccn12 | –
– | – | 19 | CC1=C(CCN2CCCC2)c2cc(NS(=O)(=O)c3cccc4nsnc34)ccc2C1 | –

SMILES | Emax [1] [%] | Ki [3] [nM] | Activity [9] [%] | other results
CN(C)CCc1c[nH]c2ccc(NS(=O)(=O)c3ccc4c(Cl)cccc4c3)cc12 | 96 | – | – | EC50 ([1]; read-out: pEC50 (converted)): 0.295 nM
CN(C)CCc1cn(S(=O)(=O)c2ccccc2)c2ccccc12 | – | 3 | – | –
